Test results from ChEMBL document CHEMBL1131436, “Repaglinide and related hypoglycemic benzoic acid derivatives” (1998).
“And” between values parts separate entries of the source, which are not always exact repeats. Equal entries are not always repeated. The source made the active and inactive calls. No cut-off for these calls is given here.

Legend:
Rattus norvegicus [1] = assay: Maximum % decrease of blood glucose (deltaBG) was observed within 4 hour after administration orally at 10 mg/kg dose to fasted adult female rats versus a control group; NS =' not significant'; type: functional, organism-based; set-up: dose 10 mg/kg
Summary of the method: (§1)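 Female Wistar rats (Chbb THOM, SPF, 200-220 g), fasted 24 h, dosed orally by gavage as suspension in 1.5% Tylose methylcellulose (10 mL/kg). Whole blood from retrobulbar plexus under light halothane, deproteinized with 0.33 M HClO4; glucose by hexokinase/G6PDH, hourly up to 4 h. % decrease vs control group (N = 7), Student's t-test, P ≤ 0.05.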

Rattus norvegicus [2] = assay: Maximum % decrease of blood glucose (deltaBG) was observed within 4 hour after administration orally at 0.1 mg/kg dose to fasted adult female rats versus a control group; type: functional; settings: route oral; summary of the method: as §1
Rattus norvegicus [3] = assay: Maximum % decrease of blood glucose (deltaBG) was observed within 4 hour after administration orally at 0.01 mg/kg dose to fasted adult female rats versus a control group; NS =' not significant'; type: functional, organism-based; set-up: dose 0.01 mg/kg; summary of the method: as §1
Rattus norvegicus [4] = assay: Maximum % decrease of blood glucose (deltaBG) was observed within 4 hour after administration orally at 0.01 mg/kg dose to fasted adult female rats versus a control group; type: functional; settings: route oral; summary of the method: as §1
Rattus norvegicus [5] = assay: Half-maximal effective dose was measured on rat blood glucose after administrating at 4 hr; type: functional
Summary of the method: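 Adult fasted female Wistar rats (Chbb THOM, SPF, 200-220 g), food withdrawn 24 h; oral gavage of suspension in 1.5% Tylose (methylcellulose), 10 mL/kg. Retrobulbar blood under light halothane; glucose by hexokinase/G6PDH after HClO4 deproteinization, hourly to 4 h. ED50 from fit of glucose vs dose, y = b + [a × k/(k + x^nH)], Hill coefficient nH.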

Rattus norvegicus [6] = assay: Maximum % decrease of blood glucose (deltaBG) was observed within 4 hour after administration orally at 0.5 mg/kg dose to fasted adult female rats versus a control group; type: functional; settings: route oral; summary of the method: as §1
Rattus norvegicus [7] = assay: Maximum % decrease of blood glucose (deltaBG) was observed within 4 hour after administration orally at 0.25 mg/kg dose to fasted adult female rats versus a control group; type: functional; settings: route oral
Summary of the method: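 Adult female Wistar rats (Chbb THOM, SPF; 200-220 g) fasted 24 h, N=7 per group. Compound suspended in 1.5% methylcellulose (Tylose) and dosed by oral gavage at 10 mL/kg. Retrobulbar blood was drawn under light halothane hourly for up to 4 h. Glucose was read by hexokinase/G6PDH after HClO4 deproteinisation. Value is the maximum % fall versus vehicle controls; Student's t-test, P ≤ 0.05.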

Rattus norvegicus [8] = assay: Maximum % decrease of blood glucose (deltaBG) was observed within 4 hour after administration orally at 1 mg/kg dose to fasted adult female rats versus a control group; type: functional; settings: route oral, 1 mg/kg; summary of the method: as §1
Rattus norvegicus [9] = assay: Maximum % decrease of blood glucose (deltaBG) was observed within 4 hour after administration orally at 0.6 mg/kg dose to fasted adult female rats versus a control group; type: functional; settings: route oral; summary of the method: as §1
Rattus norvegicus [10] = assay: Maximum % decrease of blood glucose (deltaBG) was observed within 4 hour after administration orally at 0.4 mg/kg dose to fasted adult female rats versus a control group; type: functional; settings: route oral; summary of the method: as §1
Rattus norvegicus [11] = assay: Maximum % decrease of blood glucose (deltaBG) was observed within 2 hour after administration orally at 0.1 mg/kg dose to fasted adult female rats versus a control group; type: functional; settings: route oral; summary of the method: as §1
Rattus norvegicus [12] = assay: Maximum % decrease of blood glucose (deltaBG) was observed within 1 hour after administration orally at 0.1 mg/kg dose to fasted adult female rats versus a control group; type: functional; settings: route oral; summary of the method: as §1
Rattus norvegicus [13] = assay: Maximum % decrease of blood glucose (deltaBG) was observed within 3 hour after administration orally at 0.5 mg/kg dose to fasted adult female rats versus a control group; type: functional; settings: route oral; summary of the method: as §1
Rattus norvegicus [14] = assay: Maximum % decrease of blood glucose (deltaBG) was observed within 3 hour after administration orally at 0.1 mg/kg dose to fasted adult female rats versus a control group; type: functional; settings: route oral; summary of the method: as §1
Rattus norvegicus [15] = assay: Maximum % decrease of blood glucose (deltaBG) was observed within 2 hour after administration orally at 0.5 mg/kg dose to fasted adult female rats versus a control group; type: functional; settings: route oral; summary of the method: as §1
Rattus norvegicus [16] = assay: Maximum % decrease of blood glucose (deltaBG) was observed within 1 hour after administration orally at 0.5 mg/kg dose to fasted adult female rats versus a control group; type: functional; settings: route oral; summary of the method: as §1
Rattus norvegicus [17] = assay: Maximum % decrease of blood glucose (deltaBG) was observed within 0.5 hour after administration orally at 0.1 mg/kg dose to fasted adult female rats versus a control group; type: functional; settings: route oral
Rattus norvegicus [18] = species: Rattus norvegicus; settings: Blood, 0.1 mg/kg
Rattus norvegicus [19] = species: Rattus norvegicus; settings: Blood, 0.1 mg/kg; remark: listed apart in the source
Rattus norvegicus [20] = assay: Maximum % decrease of blood glucose (deltaBG) was observed within 4 hour after administration orally at 0.1 mg/kg dose to fasted adult female rats versus a control group; NS =' not significant'; type: functional, organism-based; set-up: dose 0.1 mg/kg; summary of the method: as §1
Rattus norvegicus [21] = species: Rattus norvegicus; settings: Blood, 0.1 mg/kg; remark: listed apart in the source
Rattus norvegicus [22] = assay: Maximum % decrease of blood glucose (deltaBG) was observed within 3 hour after administration orally at 0.1 mg/kg dose to fasted adult female rats versus a control group; NS =' not significant'; type: functional, organism-based; set-up: dose 0.1 mg/kg; summary of the method: as §1
Rattus norvegicus [23] = assay: Maximum % decrease of blood glucose (deltaBG) was observed within 4 hour after administration orally at 0.3 mg/kg dose to fasted adult female rats versus a control group; type: functional; settings: route oral; summary of the method: as §1
[24] = Rattus norvegicus, Blood, 4 h, read-out: ED50

`CC(NC(=O)Cc1ccc(S(N)(=O)=O)cc1)c1ccccc1N1CCCCC1` (configuration not stated) was tested, and the “Delta BG” value (Rattus norvegicus [1]) was “Not significant”.
`CCOc1cc(CC(=O)NC(CC)c2ccccc2N2CCCCC2)ccc1C(=O)O` (configuration not stated) was tested, and the “Delta BG” value (Rattus norvegicus [2]) was -42% and the “Delta BG” value (Rattus norvegicus [3]) was “Not significant”.
`CCOc1cc(CC(=O)N[C@@H](CC(C)C)c2ccccc2N2CCCCC2)ccc1C(=O)O` (stereo in doubt; 6al) [REPAGLINIDE] was tested, and the “Delta BG” value (Rattus norvegicus [4]) was -19%, the ED50 (Rattus norvegicus [5]) was 0.022 mg/kg and the “Delta BG” value (Rattus norvegicus [2]; 0.1 mg/kg) was -44%.
In the case of `O=C(O)c1ccc(CCNC(=O)c2cc(Cl)ccc2N2CCCCCCCC2)cc1`, the ED50 (Rattus norvegicus [5]; [24]) was 0.38 mg/kg, the “Delta BG” value (Rattus norvegicus [6]) was -33% and the “Delta BG” value (Rattus norvegicus [7]) was -13% and -18%. The “Delta BG” value (Rattus norvegicus [8]) was -40% and -39%.
`CCCC(NCCc1ccc(C(=O)O)cc1)c1ccccc1N1CCCCC1` (configuration not stated) was tested, and the “Delta BG” value (Rattus norvegicus [1]) was “Not significant”.
In the case of `O=C(Cc1ccc(C(=O)O)cc1)NC(c1ccccc1)c1ccccc1N1CCCCC1` (configuration not stated), the ED50 (Rattus norvegicus [5]; [24]) was 0.38 mg/kg, the “Delta BG” value (Rattus norvegicus [9]) was -36% and the “Delta BG” value (Rattus norvegicus [10]) was -23%.
With `CCCC(NC(=O)Cc1ccc(C(=O)O)c(OCC)c1)c1ccccc1N1CCCCC1` (configuration not stated) the “Delta BG” value (Rattus norvegicus [11]) was -30%, the “Delta BG” value (Rattus norvegicus [12]) was -32% and the “Delta BG” value (Rattus norvegicus [2]; 0.1 mg/kg) was -32% and -18%. For the same compound, the “Delta BG” value (Rattus norvegicus [6]) was -35%, the “Delta BG” value (Rattus norvegicus [13]) was -34% and the “Delta BG” value (Rattus norvegicus [14]) was -25%. For the same compound, the “Delta BG” value (Rattus norvegicus [15]) was -36% and the “Delta BG” value (Rattus norvegicus [16]) was -43%.
For `CC(C)(NC(=O)Cc1ccc(C(=O)O)cc1)c1cc(Cl)ccc1N1CCCCC1`, the “Delta BG” value (Rattus norvegicus [1]) was “Not significant”.
`CCOc1cc(CC(=O)N[C@@H](CC(C)C)c2ccccc2N2CCCCC2)ccc1C(=O)O` (stereo in doubt; (S)-6al) [REPAGLINIDE] was tested, and the “Delta BG” value (Rattus norvegicus [11]) was -40%, the “Delta BG” value (Rattus norvegicus [12]) was -47% and the “Delta BG” value (Rattus norvegicus [4]) was -21%. For the same compound, the ED50 (Rattus norvegicus [5]) was 0.01 mg/kg, the “Delta BG” value (Rattus norvegicus [2]; 0.1 mg/kg) was -47% and the “Delta BG” value (Rattus norvegicus [14]) was -34%. For the same compound, the “Delta BG” value (Rattus norvegicus [17]) was -42%.
With `COc1ccc(Cl)cc1C(=O)NCCc1ccc(S(=O)(=O)NC(=O)NC2CCCCC2)cc1` [GLYBURIDE] the “Delta BG” value (Rattus norvegicus [18]) was “inactive”, the “Delta BG” value (Rattus norvegicus [19]) was “inactive” and the “Delta BG” value (Rattus norvegicus [20]) was “inactive”. For the same compound, the “Delta BG” value (Rattus norvegicus [21]) was “inactive”, the “Delta BG” value (Rattus norvegicus [22]) was “inactive” and the ED50 (Rattus norvegicus [5]; [24]) was 0.255 mg/kg. The “Delta BG” value (Rattus norvegicus [23]) was -25%.
